Measured values from ChEMBL document CHEMBL2440017, “Discovery of a potent, selective, and orally bioavailable histamine H3 receptor antagonist SAR110068 for the treatment of sleep-wake disorders” (Bioorg Med Chem Lett, 2013).
Values after ≈ are worked out from the molar mass of the structure shown. Active and inactive are the calls of the source. The rule behind the calls is not given here.

Tests used:
[1] = system: Rattus norvegicus; test: Awakening activity in rat assessed as increased wakefulness at 3 to 10 mg/kg, po after 4 hrs; assay type: functional, organism-based
In short: (§1)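 Rats given compound orally at 3 or 10 mg/kg, or reference drugs i.p. or p.o. at 10 mg/kg. EEG recorded during the light phase and scored as wakefulness, slow wave sleep and REM sleep. Time-course analysis of the effects.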

[2] = system: Rattus norvegicus; test: Awakening activity in rat assessed as decrease in slow wave and REM sleep at 3 to 10 mg/kg, po; assay type: functional, organism-based; in short: as §1
[3] = system: Rattus norvegicus; test: Awakening activity in rat assessed as increased wakefulness at 3 to 10 mg/kg, po; assay type: functional, organism-based; in short: as §1
[4] = Plasma concentration in cynomolgus monkey at 30 mg/kg, iv after 15 mins; assay type: ADME, organism-based, Macaca fascicularis; parameters: dose 30 mg/kg, route intravenous
[5] = Plasma concentration in cynomolgus monkey at 10 mg/kg, iv after 15 mins; assay type: ADME, organism-based, Macaca fascicularis; parameters: dose 10 mg/kg, route intravenous
In short: (§2)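 Anaesthetized cynomolgus monkeys were dosed 10 mg/kg i.v. Plasma drug concentrations were measured at 5, 15 and 30 min post-dose, alongside arterial pressure, heart rate and ECG intervals.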

[6] = Plasma concentration in cynomolgus monkey at 10 mg/kg, iv after 5 mins; assay type: ADME, organism-based, Macaca fascicularis; parameters: dose 10 mg/kg, route intravenous; in short: as §2
[7] = system: Mus musculus; test: Autonomic toxicity in mouse at 10 to 30 mg/kg, po; assay type: organism-based; parameters: dose 10-30 mg/kg, route oral; details: in vivo
In short: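 Acute oral behavioural safety evaluation in grouped mice at 0, 10 and 30 mg/kg p.o. Animals scored for behavioural, neurologic and autonomic signs.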

[8] = system: Mus musculus; test: Toxicity in mouse assessed as behavioral side effect at 10 to 30 mg/kg, po; assay type: organism-based; parameters: dose 10-30 mg/kg, route oral; details: in vivo
In short: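 Acute oral behavioral safety evaluation in mice. Oral doses were 0, 10 and 30 mg/kg. Behavioral, neurologic and autonomic signs were scored.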

[9] = Genotoxicity in micronucleus (unknown origin) at 5 to 950 ug/ml in presence of human liver microsomes; assay type: toxicity, Microsome
In short: (§3)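 Ames II and micronucleus tests, Ames over 3–1000 µg/mL and MNT over 5–950 µg/mL. Each run with and without metabolic activation by human liver microsome preparations.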

[10] = system: Salmonella typhimurium; test: Genotoxicity in Salmonella typhimurium at 3 to 1000 ug/ml by Ames 2 test in presence of human liver microsomes; assay type: toxicity, organism-based; details: salmonella enterica subsp. enterica serovar typhimurium; in short: as §3
[11] = molecular target: Voltage-gated inwardly rectifying potassium channel KCNH2 (Homo sapiens, UniProt Q12809); test: Inhibition of human ERG expressed in CHO cells by patch-clamp technique; assay type: cell-based
Voltage-gated inwardly rectifying potassium channel KCNH2, sequence (Q12809 whole entry): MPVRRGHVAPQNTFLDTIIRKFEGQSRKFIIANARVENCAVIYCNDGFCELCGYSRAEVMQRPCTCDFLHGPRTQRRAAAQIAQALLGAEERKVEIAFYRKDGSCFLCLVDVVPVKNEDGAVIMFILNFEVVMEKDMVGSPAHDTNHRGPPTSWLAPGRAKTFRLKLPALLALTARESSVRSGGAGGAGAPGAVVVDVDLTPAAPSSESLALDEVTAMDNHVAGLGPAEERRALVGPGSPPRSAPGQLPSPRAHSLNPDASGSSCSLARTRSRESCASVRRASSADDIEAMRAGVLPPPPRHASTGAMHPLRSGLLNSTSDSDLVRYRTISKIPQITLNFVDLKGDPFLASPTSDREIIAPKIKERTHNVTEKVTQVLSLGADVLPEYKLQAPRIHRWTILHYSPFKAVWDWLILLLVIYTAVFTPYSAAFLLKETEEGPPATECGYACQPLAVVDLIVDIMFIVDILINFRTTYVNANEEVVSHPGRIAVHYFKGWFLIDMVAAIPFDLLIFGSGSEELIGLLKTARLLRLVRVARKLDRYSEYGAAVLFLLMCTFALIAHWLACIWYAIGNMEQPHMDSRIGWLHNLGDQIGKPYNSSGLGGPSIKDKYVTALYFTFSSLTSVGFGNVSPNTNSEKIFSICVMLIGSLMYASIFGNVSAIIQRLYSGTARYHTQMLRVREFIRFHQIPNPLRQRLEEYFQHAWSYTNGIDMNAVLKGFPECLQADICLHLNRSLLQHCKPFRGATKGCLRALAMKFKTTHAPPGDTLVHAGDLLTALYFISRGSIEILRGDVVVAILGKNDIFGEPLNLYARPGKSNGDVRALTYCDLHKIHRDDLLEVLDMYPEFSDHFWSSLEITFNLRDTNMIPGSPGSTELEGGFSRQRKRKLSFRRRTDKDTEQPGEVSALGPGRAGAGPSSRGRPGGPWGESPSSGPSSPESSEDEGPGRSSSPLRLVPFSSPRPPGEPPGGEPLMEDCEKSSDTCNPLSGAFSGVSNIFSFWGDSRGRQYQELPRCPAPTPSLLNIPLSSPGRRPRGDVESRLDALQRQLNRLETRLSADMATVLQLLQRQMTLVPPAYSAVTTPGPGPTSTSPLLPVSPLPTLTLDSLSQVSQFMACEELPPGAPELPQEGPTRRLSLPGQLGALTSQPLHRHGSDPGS
In short: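 hERG current recorded by whole-cell patch clamp in CHO cells stably transfected with the human ERG gene.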

[12] = Activation of p-glycoprotein (unknown origin); details: human
[13] = Inhibition of p-glycoprotein (unknown origin); details: human
[14] = Induction of CYP450 in human hepatocytes at 1 to 60 uM; assay type: ADME, cell-based, Hepatocyte
In short: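 Human hepatocytes (n = 4) exposed at 1–60 concentration and examined for induction of CYP isoforms.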

[15] = Elimination half life in Sprague-Dawley rat brain at 10 mg/kg, po; assay type: ADME, organism-based; parameters: dose 10 mg/kg, route oral; details: read-out: beta t1/2 (converted)
In short: (§4)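 Oral gavage at 10 mg/kg to male OF1 mice (vehicle 5% DMSO/0.5% MC/0.2% Tween80, 1.0 mg/mL) or male Sprague-Dawley rats (vehicle 0.5% MC/0.2% Tween80, 1.0 mg/mL). Plasma and brain exposure and half-life determined.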

[16] = AUC in Sprague-Dawley rat brain at 10 mg/kg, po; assay type: ADME, organism-based; parameters: dose 10 mg/kg, route oral; in short: as §4
[17] = AUC (0 to infinity) in Sprague-Dawley rat brain at 2 mg/kg, iv; assay type: ADME, organism-based; parameters: dose 2 mg/kg, route intravenous, time infinity
In short: (§5)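 Male OF1 mice or male Sprague-Dawley rats, single 2 mg/kg i.v. dose. Mouse vehicle 50% 1-methyl-2-pyrrolidinone in saline at 1.0 mg/mL; rat vehicle saline at 0.5 mg/mL. Plasma and brain levels followed over time; AUC0-inf, t1/2 and clearance derived from exposure. Brain/plasma ratio uses i.v. AUC0-inf.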

[18] = Elimination half life in Sprague-Dawley rat brain at 2 mg/kg, iv; assay type: ADME, organism-based; parameters: dose 2 mg/kg, route intravenous; details: read-out: beta t1/2 (converted); in short: as §5
[19] = AUC (0 to infinity) in Sprague-Dawley rat plasma at 10 mg/kg, po; assay type: ADME, organism-based; parameters: time infinity, dose 10 mg/kg, route oral; in short: as §4
[20] = system: Plasma; test: Clearance in Sprague-Dawley rat plasma at 2 mg/kg, iv; assay type: ADME, organism-based; parameters: dose 2 mg/kg, route intravenous; details: in vivo; in short: as §5
[21] = Ratio of AUC (0 to infinity) in OF1 mouse brain to AUC (0 to infinity) in OF1 mouse plasma at 2 mg/kg, iv; assay type: ADME, organism-based; parameters: dose 2 mg/kg, route intravenous; details: read-out: Ratio AUC
In short: (§6)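 Male OF1 mice received 2 mg/kg i.v. (1.0 mg/mL in 50% 1-methyl-2-pyrrolidinone/saline) or 10 mg/kg p.o. (1.0 mg/mL in 5% DMSO/0.5% MC/0.2% Tween80). Plasma and brain AUC0-inf were measured, and the B/P ratio was calculated from i.v. AUC0-inf.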

[22] = Elimination half life in OF1 mouse brain at 2 mg/kg, iv; assay type: ADME, organism-based; parameters: dose 2 mg/kg, route intravenous; details: read-out: beta t1/2 (converted); in short: as §5
[23] = Elimination half life in OF1 mouse plasma at 10 mg/kg, po; assay type: ADME, organism-based; parameters: dose 10 mg/kg, route oral; details: read-out: beta t1/2 (converted); in short: as §4
[24] = system: Plasma; test: Clearance in OF1 mouse plasma at 2 mg/kg, iv; assay type: ADME, organism-based; parameters: dose 2 mg/kg, route intravenous; details: in vivo; in short: as §5
[25] = Volume of distribution in OF1 mouse plasma at 2 mg/kg, iv; assay type: ADME, organism-based; parameters: dose 2 mg/kg, route intravenous; in short: as §6
[26] = AUC (0 to infinity) in OF1 mouse plasma at 2 mg/kg, iv; assay type: ADME, organism-based; parameters: dose 2 mg/kg, route intravenous, time infinity; in short: as §5
[27] = molecular target: Cytochrome P450 2D6 (Homo sapiens, UniProt P10635); test: Inhibition of CYP2D6 (unknown origin); assay type: ADME
Cytochrome P450 2D6, sequence (P10635 whole entry): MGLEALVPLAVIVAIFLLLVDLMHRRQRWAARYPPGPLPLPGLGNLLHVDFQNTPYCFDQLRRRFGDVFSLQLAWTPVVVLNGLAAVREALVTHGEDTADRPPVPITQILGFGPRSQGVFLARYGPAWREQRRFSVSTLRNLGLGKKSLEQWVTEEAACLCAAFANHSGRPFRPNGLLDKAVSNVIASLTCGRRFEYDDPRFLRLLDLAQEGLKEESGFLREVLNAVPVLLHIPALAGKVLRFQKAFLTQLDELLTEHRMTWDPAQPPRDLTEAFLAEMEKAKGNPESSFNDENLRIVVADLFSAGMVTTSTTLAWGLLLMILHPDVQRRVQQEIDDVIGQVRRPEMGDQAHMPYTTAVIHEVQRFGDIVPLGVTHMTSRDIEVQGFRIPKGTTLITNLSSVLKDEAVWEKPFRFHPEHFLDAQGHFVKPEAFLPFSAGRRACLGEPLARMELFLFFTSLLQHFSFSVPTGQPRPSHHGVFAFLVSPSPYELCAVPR

[28] = molecular target: CYP3A4 (Homo sapiens, UniProt P08684); test: Inhibition of CYP3A4 (unknown origin) at 0.5 uM; assay type: ADME
CYP3A4, sequence (P08684 whole entry): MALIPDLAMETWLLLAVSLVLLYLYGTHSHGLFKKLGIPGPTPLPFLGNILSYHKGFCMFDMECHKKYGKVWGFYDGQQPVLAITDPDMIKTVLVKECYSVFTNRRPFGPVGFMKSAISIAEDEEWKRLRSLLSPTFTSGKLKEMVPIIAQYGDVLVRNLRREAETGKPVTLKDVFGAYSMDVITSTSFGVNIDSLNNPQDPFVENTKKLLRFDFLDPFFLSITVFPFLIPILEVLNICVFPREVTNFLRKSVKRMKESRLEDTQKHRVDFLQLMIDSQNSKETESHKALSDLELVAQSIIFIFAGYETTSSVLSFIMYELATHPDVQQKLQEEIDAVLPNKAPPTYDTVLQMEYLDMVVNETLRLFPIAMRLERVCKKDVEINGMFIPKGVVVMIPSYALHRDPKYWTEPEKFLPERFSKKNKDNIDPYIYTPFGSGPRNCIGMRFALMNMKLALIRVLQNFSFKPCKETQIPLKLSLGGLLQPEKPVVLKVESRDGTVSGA

[29] = Metabolic stability in dog microsomes; assay type: ADME, Canis lupus familiaris, Microsome
In short: (§7)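 Percentage biotransformation measured in vitro in liver microsomes of each species.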

[30] = Metabolic stability in mouse microsomes; assay type: ADME, Microsome; in short: as §7
[31] = system: Plasma; test: Metabolic stability in sheep plasma; assay type: ADME, cell-free, Ovis aries
In short: (§8)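 Compound stability measured in plasma of each species in vitro.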

[32] = system: Plasma; test: Metabolic stability in rabbit plasma; assay type: ADME, cell-free, Oryctolagus cuniculus; in short: as §8
[33] = system: Plasma; test: Metabolic stability in monkey plasma; assay type: ADME, cell-free, Macaca mulatta; details: rhesus monkey; in short: as §8
[34] = Metabolic stability in guinea pig plasma; assay type: ADME, cell-free, Cavia porcellus; in short: as §8
[35] = system: Plasma; test: Metabolic stability in mouse plasma; assay type: ADME, cell-free; in short: as §8
[36] = system: Plasma; test: Metabolic stability in human plasma; assay type: ADME, cell-free; in short: as §8
[37] = molecular target: Sigma non-opioid intracellular receptor 1 (Homo sapiens) (UniProt Q99720); test: Inhibition of sigma 1 receptor (unknown origin) at 10 uM
Sigma non-opioid intracellular receptor 1 (Homo sapiens), sequence (Q99720 whole entry): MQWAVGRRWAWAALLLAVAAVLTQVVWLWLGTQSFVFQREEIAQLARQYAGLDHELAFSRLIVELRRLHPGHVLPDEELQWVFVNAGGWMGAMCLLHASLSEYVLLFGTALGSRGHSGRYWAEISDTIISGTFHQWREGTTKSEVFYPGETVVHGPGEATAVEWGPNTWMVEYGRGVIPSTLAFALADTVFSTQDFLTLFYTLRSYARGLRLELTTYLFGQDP
In short: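 CEREP selectivity panel: percent inhibition of control specific binding at 10 µM.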

[38] = Drug degradation in aqueous solution at pH 1.0 to 7.4 after 48 hrs at room temperature; assay type: physicochemical; details: read-out: Drug degradation
In short: (§9)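 Compound kept 48 h at room temperature in water, aqueous solutions of pH 1.0–7.4, DMSO, or GI-tract simulation medium. Percent degradation measured.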

[39] = Solubility of the compound in gastrointestinal tract simulation medium; assay type: physicochemical
[40] = Drug degradation in water after 48 hrs at room temperature; assay type: physicochemical; details: read-out: Drug degradation; in short: as §9
[41] = Solubility of the compound in water; assay type: physicochemical
[42] = Lipophilicity, log P of the compound; assay type: physicochemical; details: octanol/water
In short: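 clogP calculated with ACD/Labs methods.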

[43] = molecular target: Histamine receptor H3 (Macaca mulatta, UniProt Q865E1); test: Displacement of [3H]N-alpha-methylhistamine from rhesus monkey histamine H3 receptor expressed in CHO cells; assay type: cell-based
Histamine receptor H3, sequence (Q865E1 whole entry): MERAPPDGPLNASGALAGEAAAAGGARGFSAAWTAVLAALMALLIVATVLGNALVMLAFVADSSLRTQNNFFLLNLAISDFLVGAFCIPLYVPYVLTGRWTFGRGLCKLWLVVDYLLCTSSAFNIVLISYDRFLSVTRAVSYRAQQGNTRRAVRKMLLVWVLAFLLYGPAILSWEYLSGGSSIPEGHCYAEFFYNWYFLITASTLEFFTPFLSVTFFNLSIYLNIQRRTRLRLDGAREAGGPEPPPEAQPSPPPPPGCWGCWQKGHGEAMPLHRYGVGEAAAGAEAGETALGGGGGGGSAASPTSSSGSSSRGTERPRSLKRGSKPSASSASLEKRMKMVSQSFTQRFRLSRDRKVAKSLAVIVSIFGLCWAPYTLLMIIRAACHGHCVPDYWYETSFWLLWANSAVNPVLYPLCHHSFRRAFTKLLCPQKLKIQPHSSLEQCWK
In short: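 Membranes from CHO cells stably expressing rhesus monkey H3 receptor. Competition binding against [3H]N-α-methylhistamine; Ki values are means of three or more determinations.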

## Cc1cc(N2CC[C@H](N3CCC[C@@H]3C)C2)ccc1NC(=O)C1CCOCC1
[1]
  Activity: Active
[2]
  Activity: Active
[3]
  Activity: Active
[4]
  concentration at 0.25 h: 11 µM
[5]
  concentration at 0.25 h: 14 µM
[6]
  concentration at 5 min: 28 µM
[7]
  Activity: Non-toxic
[8]
  Activity: Non-toxic
[9]
  Activity: Non-toxic
[10]
  Activity: Non-toxic
[11]
  IC50: 18.9 µM
[12]
  Activity: Not Active
[13]
  inhibition (INH): Not Active
[14]
  Activity: Not Active
[15]
  half-life: 3.8 h
[16]
  AUC: 4.2 µg·h/mL
[17]
  AUC(0-inf): 0.7 µg·h/mL
[18]
  half-life: 3.6 h
[19]
  AUC(0-inf): 8.4 µg·h/mL
[20]
  clearance: 1 L/h/kg
[21]
  Kp: 0.35
[22]
  half-life: 0.83 h
[23]
  half-life: 2.3 h
[24]
  clearance: 1.8 L/h/kg
[25]
  Vd: 3.5 L/kg
[26]
  AUC(0-inf): 1.1 µg·h/mL
[27]
  inhibition (INH): Active
[28]
  inhibition at 0.5 µM: 49%
[29]
  Stability: Stable
[30]
  Stability: Stable
[31]
  Stability: Stable
[32]
  Stability: Stable
[33]
  Stability: Stable
[34]
  Stability: Stable
[35]
  Stability: Stable
[36]
  Stability: Stable
[37]
  inhibition: 53%
[38]
  degraded at 48 h: < 2%
[39]
  solubility: > 2.5 mg/mL
[40]
  degraded at 48 h: < 2%
[41]
  solubility: 1.1 mg/mL (≈ 2960 µM)
[42]
  logP: 1.31
[43]
  Ki: 0.00097 µM
